Data reported in ChEMBL document CHEMBL1150108, “Isolation of S-n-butylcysteine sulfoxide and six n-butyl-containing thiosulfinates from Allium siculum” (2002).

Assays:
Format in all cases: functional
[1] = tested on: Streptococcus agalactiae; assay: Antibacterial activity against Streptococcus agalactiae ATCC 13813 at 10 ug/disk after overnight incubation by agar diffusion test; conditions: for zone of inhibition at 10 µg/disc: read-out: Diameter of inhibition zone
In short: (§1)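 Disk diffusion on agar plates seeded with the named strain. Test samples were dissolved in EtOH, and a 10 µL aliquot was applied to a 6 mm paper disk to give 10, 250 or 500 µg per disk. Commercial antibiotic disks served as controls. Plates were incubated overnight at 37 °C, and the diameter of the inhibition zone around each disk was read in mm.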

[2] = tested on: Klebsiella pneumoniae subsp. pneumoniae; assay: Antibacterial activity against Klebsiella pneumoniae subsp. pneumoniae ATCC 13833 at 10 ug/disk after overnight incubation by agar diffusion test; conditions: for zone of inhibition at 10 µg/disc: read-out: Diameter of inhibition zone; in short: as §1
[3] = tested on: Stenotrophomonas maltophilia; assay: Antibacterial activity against Stenotrophomonas maltophilia ATCC 13637 at 10 ug/disk after overnight incubation by agar diffusion test; conditions: for zone of inhibition at 10 µg/disc: read-out: Diameter of inhibition zone; in short: as §1
[4] = tested on: Bacillus cereus; assay: Antibacterial activity against Bacillus cereus ATCC 11778 at 10 ug/disk after overnight incubation by agar diffusion test; conditions: for zone of inhibition at 10 µg/disc: read-out: Diameter of inhibition zone; in short: as §1
[5] = tested on: Staphylococcus aureus; assay: Antibacterial activity against Staphylococcus […] at 10 ug/disk after overnight incubation by agar diffusion test; conditions: read-out: Diameter of inhibition zone; in short: as §1
[6] = tested on: Pseudomonas aeruginosa; assay: Antibacterial activity against Pseudomonas aeruginosa ATCC 27853 at 10 ug/disk after overnight incubation by agar diffusion test; conditions: read-out: Diameter of inhibition zone; in short: as §1
[7] = tested on: Escherichia coli; assay: Antibacterial activity against Escherichia coli ATCC 25922 at 10 ug/disk after overnight incubation by agar diffusion test; conditions: read-out: Diameter of inhibition zone; in short: as §1
[8] = tested on: Streptococcus agalactiae; assay: Antibacterial activity against Streptococcus agalactiae ATCC 13813 at 30 ug/disk after overnight incubation by agar diffusion test; conditions: read-out: Diameter of inhibition zone
In short: (§2)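 Commercial antibiotic control disks were placed on agar plates seeded with the named strain. Plates were incubated overnight at 37 °C, and the diameter of the inhibition zone around each disk was measured in mm.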

[9] = tested on: Staphylococcus aureus; assay: Antibacterial activity against Staphylococcus […] at 30 ug/disk after overnight incubation by agar diffusion test; conditions: read-out: Diameter of inhibition zone; in short: as §2
[10] = tested on: Stenotrophomonas maltophilia; assay: Antibacterial activity against Stenotrophomonas maltophilia ATCC 13637 at 30 ug/disk after overnight incubation by agar diffusion test; conditions: read-out: Diameter of inhibition zone; in short: as §2
[11] = tested on: Bacillus cereus; assay: Antibacterial activity against Bacillus cereus ATCC 11778 at 30 ug/disk after overnight incubation by agar diffusion test; conditions: read-out: Diameter of inhibition zone; in short: as §2
[12] = tested on: Escherichia coli; assay: Antibacterial activity against Escherichia coli ATCC 25922 at 30 ug/disk after overnight incubation by agar diffusion test; conditions: read-out: Diameter of inhibition zone; in short: as §2
[13] = tested on: Klebsiella pneumoniae subsp. pneumoniae; assay: Antibacterial activity against Klebsiella pneumoniae subsp. pneumoniae ATCC 13833 at 30 ug/disk after overnight incubation by agar diffusion test; conditions: read-out: Diameter of inhibition zone; in short: as §2
[14] = tested on: Pseudomonas aeruginosa; assay: Antibacterial activity against Pseudomonas aeruginosa ATCC 27853 at 30 ug/disk after overnight incubation by agar diffusion test; conditions: read-out: Diameter of inhibition zone; in short: as §2
[15] = tested on: Staphylococcus aureus; assay: Antibacterial activity against Staphylococcus […] at 250 ug/disk after overnight incubation by agar diffusion test; conditions: read-out: Diameter of inhibition zone; in short: as §1
[16] = tested on: Klebsiella pneumoniae subsp. pneumoniae; assay: Antibacterial activity against Klebsiella pneumoniae subsp. pneumoniae ATCC 13833 at 250 ug/disk after overnight incubation by agar diffusion test; conditions: read-out: Diameter of inhibition zone; in short: as §1
[17] = tested on: Staphylococcus aureus; assay: Antibacterial activity against Staphylococcus […] at 500 ug/disk after overnight incubation by agar diffusion test; conditions: read-out: Diameter of inhibition zone; in short: as §1
[18] = tested on: Escherichia coli; assay: Antibacterial activity against Escherichia coli ATCC 25922 at 500 ug/disk after overnight incubation by agar diffusion test; conditions: read-out: Diameter of inhibition zone; in short: as §1
[19] = tested on: Klebsiella pneumoniae subsp. pneumoniae; assay: Antibacterial activity against Klebsiella pneumoniae subsp. pneumoniae ATCC 13833 at 500 ug/disk after overnight incubation by agar diffusion test; conditions: read-out: Diameter of inhibition zone; in short: as §1
[20] = tested on: Streptococcus agalactiae; assay: Antibacterial activity against Streptococcus agalactiae ATCC 13813 at 250 ug/disk after overnight incubation by agar diffusion test; conditions: read-out: Diameter of inhibition zone; in short: as §1
[21] = tested on: Pseudomonas aeruginosa; assay: Antibacterial activity against Pseudomonas aeruginosa ATCC 27853 at 250 ug/disk after overnight incubation by agar diffusion test; conditions: read-out: Diameter of inhibition zone; in short: as §1
[22] = tested on: Bacillus cereus; assay: Antibacterial activity against Bacillus cereus ATCC 11778 at 500 ug/disk after overnight incubation by agar diffusion test; conditions: read-out: Diameter of inhibition zone; in short: as §1
[23] = tested on: Stenotrophomonas maltophilia; assay: Antibacterial activity against Stenotrophomonas maltophilia ATCC 13637 at 500 ug/disk after overnight incubation by agar diffusion test; conditions: read-out: Diameter of inhibition zone; in short: as §1
[24] = tested on: Escherichia coli; assay: Antibacterial activity against Escherichia coli ATCC 25922 at 250 ug/disk after overnight incubation by agar diffusion test; conditions: read-out: Diameter of inhibition zone; in short: as §1
[25] = tested on: Bacillus cereus; assay: Antibacterial activity against Bacillus cereus ATCC 11778 at 250 ug/disk after overnight incubation by agar diffusion test; conditions: read-out: Diameter of inhibition zone; in short: as §1
[26] = tested on: Pseudomonas aeruginosa; assay: Antibacterial activity against Pseudomonas aeruginosa ATCC 27853 at 500 ug/disk after overnight incubation by agar diffusion test; conditions: read-out: Diameter of inhibition zone; in short: as §1
[27] = tested on: Streptococcus agalactiae; assay: Antibacterial activity against Streptococcus agalactiae ATCC 13813 at 500 ug/disk after overnight incubation by agar diffusion test; conditions: read-out: Diameter of inhibition zone; in short: as §1
[28] = tested on: Stenotrophomonas maltophilia; assay: Antibacterial activity against Stenotrophomonas maltophilia ATCC 13637 at 250 ug/disk after overnight incubation by agar diffusion test; conditions: read-out: Diameter of inhibition zone; in short: as §1

Compound | zone of inhibition at 10 µg/disc [1] | zone of inhibition at 10 µg/disc [5] | zone of inhibition at 10 µg/disc [2] | zone of inhibition at 10 µg/disc [6] | zone of inhibition at 10 µg/disc [3] | zone of inhibition at 10 µg/disc [4] | zone of inhibition at 10 µg/disc [7] | zone of inhibition at 250 µg/disc [15] | zone of inhibition at 250 µg/disc [16] | zone of inhibition at 500 µg/disc [17] | zone of inhibition at 500 µg/disc [18] | zone of inhibition at 500 µg/disc [19] | zone of inhibition at 250 µg/disc [20] | zone of inhibition at 250 µg/disc [21] | zone of inhibition at 500 µg/disc [22] | zone of inhibition at 500 µg/disc [23] | zone of inhibition at 250 µg/disc [24] | zone of inhibition at 250 µg/disc [25] | zone of inhibition at 500 µg/disc [26] | zone of inhibition at 500 µg/disc [27] | further results
GENTAMICIN | – | – | – | – | – | – | – | – | – | – | – | – | – | – | – | – | – | – | – | – | inhibition zone (IZ) [1]: 18 mm; inhibition zone (IZ) [2]: 22 mm; inhibition zone (IZ) [3]: 20 mm; inhibition zone (IZ) [4]: 22 mm
CC1(C)S[C@@H]2[C@H](NC(=O)[C@H](N)c3ccccc3)C(=O)N2[C@H]1C(=O)O [AMPICILLIN] | 30 mm | 38 mm | 0 mm | 0 mm | 0 mm | 7 mm | 18 mm | – | – | – | – | – | – | – | – | – | – | – | – | – | –
CN(C)[C@@H]1C(O)=C(C(N)=O)C(=O)[C@@]2(O)C(O)=C3C(=O)c4c(O)cccc4[C@@](C)(O)[C@H]3C[C@@H]12 [TETRACYCLINE] | – | – | – | – | – | – | – | – | – | – | – | – | – | – | – | – | – | – | – | – | zone of inhibition at 30 µg/disc [8]: 28 mm; zone of inhibition at 30 µg/disc [9]: 20 mm; zone of inhibition at 30 µg/disc [10]: 13 mm; zone of inhibition at 30 µg/disc [11]: 27 mm; zone of inhibition at 30 µg/disc [12]: 18 mm; zone of inhibition at 30 µg/disc [13]: 18 mm; zone of inhibition at 30 µg/disc [14]: 10 mm
CCCC[S+]([O-])SC (stereo not drawn) | 0 mm | 8 mm | 0 mm | 0 mm | 0 mm | 0 mm | 0 mm | 30 mm | 16 mm | 38 mm | 24 mm | 18 mm | 0 mm | 0 mm | 34 mm | 14 mm | 22 mm | 30 mm | 8 mm | 0 mm | zone of inhibition at 250 µg/disc [28]: 12 mm
CCCCS[S+]([O-])CCCC (stereo not drawn) | 0 mm | 10 mm | 0 mm | 0 mm | 0 mm | 8 mm | 0 mm | 34 mm | 8 mm | 38 mm | 16 mm | 8 mm | 30 mm | 0 mm | 40 mm | 16 mm | 10 mm | 34 mm | 0 mm | 34 mm | zone of inhibition at 250 µg/disc [28]: 8 mm
CCCCS[S+](C)[O-] (stereo not drawn) | 0 mm | 0 mm | 0 mm | 0 mm | 0 mm | 0 mm | 0 mm | 20 mm | 12 mm | 26 mm | 20 mm | 20 mm | 16 mm | 0 mm | 28 mm | 17 mm | 14 mm | 22 mm | 0 mm | 24 mm | zone of inhibition at 250 µg/disc [28]: 12 mm
O=C(N[C@H](CO)[C@H](O)c1ccc([N+](=O)[O-])cc1)C(Cl)Cl [CHLORAMPHENICOL] | – | – | – | – | – | – | – | – | – | – | – | – | – | – | – | – | – | – | – | – | zone of inhibition at 30 µg/disc [8]: 23 mm; zone of inhibition at 30 µg/disc [9]: 18 mm; zone of inhibition at 30 µg/disc [10]: 22 mm; zone of inhibition at 30 µg/disc [11]: 20 mm; zone of inhibition at 30 µg/disc [12]: 20 mm; zone of inhibition at 30 µg/disc [13]: 24 mm; zone of inhibition at 30 µg/disc [14]: 0 mm
